# Test results as given in ChEMBL document CHEMBL4616673 (J Med Chem, 2020).
# Values joined by “and” are separate entries in the source; they are usually repeats but may differ in a detail not shown here. Equal entries are not always repeated.
# How the values were obtained:
# HeLa = assay: Antiproliferative activity against human HeLa cells assessed as reduction in cell viability measured after 48 hrs by MTT assay; type: functional, cell-based; settings: Homo sapiens, HeLa, 48 h
# Raji [1] = assay: Antiproliferative activity against human Raji cells assessed as reduction in cell viability measured after 48 hrs by MTT assay; type: functional, cell-based; settings: Homo sapiens, Raji, 48 h
# NAMALVA = assay: Antiproliferative activity against human NAMALWA cells assessed as reduction in cell viability measured after 48 hrs by MTT assay; type: functional, cell-based; settings: Homo sapiens, NAMALVA, 48 h
# Raji [2] = assay: Induction of ROS generation in human Raji cells assessed as increase in ROS level measured after 24 hrs by DHE dye based fluorescence microplate reader assay; type: functional, cell-based
# In short: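 Raji cells treated 24 h, harvested, stained with 10 μM DHE in pre-warmed PBS for 15 min in the dark. Fluorescence read on a plate reader at ex 510/em 600 nm. Mean ± SD.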
# Raji [3] = assay: Induction of apoptosis in human Raji cells assessed as live cells at 0.031 uM measured after 48 hrs by Annexin V-FITC staining based flow cytometry (reference value: 98.09 %); type: functional
# Raji [4] = assay: Induction of apoptosis in human Raji cells assessed as late apoptotic cells at 0.031 uM measured after 48 hrs by Annexin V-FITC staining based flow cytometry (reference value: 0.7 %); type: functional
# Raji [5] = assay: Induction of apoptosis in human Raji cells assessed as necrotic cells at 0.063 uM measured after 48 hrs by Annexin V-FITC staining based flow cytometry (reference value: 0.21 %); type: functional
# Raji [6] = assay: Induction of apoptosis in human Raji cells assessed as early apoptotic cells at 0.125 uM measured after 48 hrs by Annexin V-FITC staining based flow cytometry (reference value: 1 %); type: functional
# [7] = Stability of the compound in pH 1 to 7.4 buffer assessed as decrease in compound concentration at 0.01 mg/ml measured up to 24 hrs by LC-MS analysis; type: physicochemical; settings: read-out: Drug degradation
# In short: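 Compound at 0.01 mg/mL final in buffer containing 10% acetonitrile at pH 1.0, 4.5, 6.6, 7.4 or 9.0. Held at 37 °C, sampled at 0, 2, 4, 6, 8, 10, 12 and 24 h. Remaining compound by LC-MS.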
# [8] = Half life in human liver microsomes at 1 uM in presence of NADPH by LC-MS analysis; type: ADME, Microsome
# In short: (§1)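 Compound at 1 μM with 0.5 mg/mL human, rat or mouse liver microsomes and 1 mM NADPH. Stopped with acetonitrile at 0, 5, 15, 30, 45, 60 and 90 min, centrifuged. Supernatant analysed by LC-MS/MS.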
# [9] = Half life in rat liver microsomes at 1 uM in presence of NADPH by LC-MS analysis; type: ADME, Microsome; in short: as §1
# Raji [10] = assay: Antitumor activity against human Raji cells xenografted in NOD-SCID nude mouse assessed as tumor growth inhibition at 40 mg/kg/day, po administered 6 days a week for 3 weeks relative to control; type: functional; settings: read-out: TGI
# [11] = Toxicity in NOD-SCID nude mouse xenografted with human Raji cells assessed as death at 30 mg/kg/day, po administered 6 days a week for 3 weeks; type: organism-based; settings: in vivo
# In short: (§2)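 Mice, 6-7 weeks old, injected s.c. with 1×10^7 Raji cells in serum-free medium plus basement membrane matrix. At 100–200 mm3 tumours, randomised (n=6). Oral dosing 6 days/week for 3 weeks: 30 mg/kg/d free compound suspended in 5% NMP/95% PEG400, or 40 or 80 mg/kg/d nanocrystal. Body weight and tumour volume measured every 3 days.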
# [12] = Toxicity in NOD-SCID nude mouse xenografted with human Raji cells assessed as dermatitis at 30 mg/kg/day, po administered 6 days a week for 3 weeks; type: organism-based; settings: in vivo; in short: as §2
# [13] = Toxicity in NOD-SCID nude mouse xenografted with human Raji cells assessed as death at 40 to 80 mg/kg/day, po administered 6 days a week for 3 weeks; type: organism-based; settings: in vivo; in short: as §2
# [14] = Acute toxicity in po dosed BALB/c mouse assessed as maximum tolerated dose; type: organism-based; settings: in vivo
# In short: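 Acute oral dose-escalation in female and male BALB/c mice, 6-8 weeks old, dosed within 24 h. MTD is the highest dose without obvious side effects: body weight loss, diarrhea, anorexia, skin ulcer or toxic death.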
# [15] = Acute toxicity in BALB/c mouse assessed as effect on blood AST level at 400 mg/kg, po measured on day 14; type: organism-based; settings: in vivo
# In short: (§3)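 BALB/c mice, female and male, 6-8 weeks old, given oral doses within 24 h, up to 400 mg/kg (free compound) or 800 mg/kg (nanocrystal formulation). Watched for body weight loss, diarrhea, anorexia, skin ulcer and toxic death. Serum biochemistry panel was run at the end of treatment.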
# [16] = Acute toxicity in BALB/c mouse assessed as effect on blood ALB level at 400 mg/kg, po measured on day 14; type: organism-based; settings: in vivo; in short: as §3
# [17] = Acute toxicity in BALB/c mouse assessed as effect on blood ALP level at 400 mg/kg, po measured on day 14; type: organism-based; settings: in vivo; in short: as §3
# [18] = Acute toxicity in BALB/c mouse assessed as effect on blood CREA level at 400 mg/kg, po measured on day 14; type: organism-based; settings: in vivo; in short: as §3
# [19] = Acute toxicity in BALB/c mouse assessed as effect on blood LDH level at 400 mg/kg, po measured on day 14; type: organism-based; settings: in vivo; in short: as §3
# [20] = Acute toxicity in BALB/c mouse assessed as effect on blood HDL level at 400 mg/kg, po measured on day 14; type: organism-based; settings: in vivo; in short: as §3
# [21] = Acute toxicity in BALB/c mouse assessed as effect on blood ALT level at 800 mg/kg, po measured on day 14; type: organism-based; settings: in vivo; in short: as §3
# [22] = Acute toxicity in BALB/c mouse assessed as effect on blood BUN level at 800 mg/kg, po measured on day 14; type: organism-based; settings: in vivo; in short: as §3
# [23] = Acute toxicity in BALB/c mouse assessed as effect on blood TG level at 800 mg/kg, po measured on day 14; type: organism-based; settings: in vivo; in short: as §3
# [24] = Acute toxicity in BALB/c mouse assessed as effect on blood HDL level at 800 mg/kg, po measured on day 14; type: organism-based; settings: in vivo; in short: as §3
# [25] = Acute toxicity in BALB/c mouse assessed as effect on heart at 400 mg/kg, po measured on day 14 by H and E staining based light microscopic analysis; type: organism-based; settings: in vivo
# In short: (§4)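 Female and male BALB/c mice, 6-8 weeks old, dosed orally within 24 h at up to 400 mg/kg (free compound) or 800 mg/kg (nanocrystal). At the end of treatment, heart, liver, spleen, lung and kidney were sectioned, stained with H&E and imaged by light microscopy.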
# [26] = Acute toxicity in BALB/c mouse assessed as effect on liver at 400 mg/kg, po measured on day 14 by H and E staining based light microscopic analysis; type: organism-based; settings: in vivo; in short: as §4
# [27] = Acute toxicity in BALB/c mouse assessed as effect on spleen at 400 mg/kg, po measured on day 14 by H and E staining based light microscopic analysis; type: organism-based; settings: in vivo; in short: as §4
# [28] = Acute toxicity in BALB/c mouse assessed as effect on lung at 400 mg/kg, po measured on day 14 by H and E staining based light microscopic analysis; type: organism-based; settings: in vivo; in short: as §4
smiles,measurement,setting,value
O=C1c2ccccc2C(=O)c2c1nnn2-c1cc(F)c(-c2ccccc2F)c(F)c1,IC50,HeLa,> 10 µM
same,IC50,Raji [1],0.16 µM
same,IC50,NAMALVA,0.99 µM
same,Activity,Raji [2],Dose-dependent effect
same,Activity,Raji [3],93.14%
same,Activity,Raji [4],3.4%
same,Activity,Raji [5],0.34%
same,Activity,Raji [6],4.1%
same,"degraded at 24 h, 0.01 mg/ml",[7],1.6 to 9%
same,half-life at 1 µM,[8]; liver microsomes,32 min
same,t1/2,"[8]; microsomes, 1 µM",63 min
same,t1/2,[9],19.8 min and 54 min
same,inhibition in vivo at 40 mg/kg/day,Raji [10],52%
same,Activity,[11],Non-Toxic
same,Activity,[12],Non-Toxic
same,Activity,[13],Non-Toxic
same,MTD,"[14]; BALB/c, read-out: MTD",400 mg/kg
same,MTD,[14],800 mg/kg
same,Activity,[15],Non-Toxic
same,Activity,[16],Non-Toxic
same,Activity,[17],Non-Toxic
same,Activity,[18],Non-Toxic
same,Activity,[19],Non-Toxic
same,Activity,[20],Non-Toxic
same,Activity,[21],Non-Toxic
same,Activity,[22],Non-Toxic
same,Activity,[23],Non-Toxic
same,Activity,[24],Non-Toxic
same,Activity,[25],Non-Toxic
same,Activity,[26],Non-Toxic
same,Activity,[27],Non-Toxic
same,Activity,[28],Non-Toxic
